13 molecules from ChEMBL document CHEMBL1914307, “Small molecular CD4 mimics as HIV entry inhibitors” (Bioorg Med Chem, 2011) can be followed below.

For data set [1], the system named is Human immunodeficiency virus 1. As to the kind of experiment: Antiviral activity against R5 tropic HIV1 YTA infected in human TZM-bl cells assessed as beta-galactosidase activity preincubated for 15 mins before infection measured after 2 days by single-round assay using luminometry. It counts as functional, organism-based. As to conditions: Human immunodeficiency virus 1, YTA. In outline: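 Single-round infection of TZM-bl cells with R5 YTA virus; beta-galactosidase read as relative light units; IC50 = concentration giving 50% reduction vs virus control wells; mean of at least three independent experiments.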

Data set [2] in a line: Cytotoxicity against mock-infected human PM1 cells expressing CCR5 by WST-8 assay. It counts as cell-based. In short, it runs like this: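 Viability of mock-infected PM1/CCR5 cells determined by WST-8; CC50 = concentration reducing viability by half; mean of at least three independent experiments.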
Data set [3] can be described thus: Selectivity index, ratio of CC50 for mock-infected human PM1 cells expressing CCR5 to IC50 for R5 tropic HIV1 YTA infected in human TZM-bl cells. It counts as functional. In outline:
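SI calculated as CC50 (WST-8 viability, mock-infected PM1/CCR5 cells) divided by IC50 (beta-galactosidase reduction after single-round YTA infection of TZM-bl cells).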

A further data set relates to PM1. As to the kind of experiment: Induction of gp120 conformational change in R5 tropic Human immunodeficiency virus 1 subtype B isolate JR-FL infected in human PM1 cells assessed as binding of anti-HIV1 mAb 4C11 measuring mean fluorescence intensity at 100 uM preincubated for 15 mins by FACS analysis using antibody staining (reference value: 14.94 fluorescence intensity). It counts as cell-based. In outline: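 Env-expressing PM1 cells were pretreated with the CD4 mimic, then stained with the CD4-induced anti-envelope mAb 4C11 at 4 °C for 15 min. Cells were washed in PBS and detected with FITC-conjugated goat anti-human IgG. The read-out was flow cytometry on gated PM1 cells, giving the mean fluorescence intensity of 4C11. Anti-human CD19 served as the control antibody. Data are representative of at least two independent experiments.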
For orientation: Flow cytometry measures light scatter and fluorescence of single cells or particles in a stream.

Data set [4] deals with Human immunodeficiency virus 1. As to the kind of experiment: Antiviral activity against HIV1 infected in human PM1 cells expressing CCR5 assessed as inhibition of virus-induced cytopathogenicity by multi-round assay. It counts as functional, organism-based. Conditions: Human immunodeficiency virus 1, PM1. In outline:
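HIV-1-induced cytopathogenicity measured in PM1/CCR5 cells over multiple rounds of infection; IC50 from inhibition of cytopathic effect; mean of at least three independent experiments.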

Data set [5] in a line: Ratio of compound CC50 to NBD-556 CC50 for mock-infected human PM1 cells expressing CCR5 by WST-8 assay. It counts as ADME, cell-based. On the technique in general: Tetrazolium dyes change colour on reduction, which living cells bring about.

For the molecule `O=C(Nc1ccc(Cl)cc1)C(=O)Nc1ccc(Br)cc1`, the IC50 in data set [1] is greater than 100 µM. This molecule also registered a CC50 in data set [2] greater than 500 µM.
For the molecule `Cc1ccc(NC(=O)C(=O)NC2CC(C)(C)NC(C)(C)C2)cc1`, the IC50 in data set [1] was found to be 8.4 µM. Moreover, the CC50 in data set [2] was determined as 260 µM. Also, the “Ratio CC50/IC50” value in data set [3] was found to be 31.
Turning to `O=C(Nc1ccc(Cl)cc1)C(=O)Nc1ccc(Cl)cc1`, in data set [1], the half-inhibitory concentration (IC50) is greater than 100 µM. Further, the CC50 in data set [2] is greater than 500 µM.
Regarding `O=C(NCCc1ccccn1)C(=O)Nc1ccc(Cl)cc1`, in data set [1], the IC50 was found to be 19.8 µM. Moreover, the CC50 in data set [2] amounted to 480 µM. For the same molecule, the Flu intensity with PM1 amounted to 15.4. Further, the “Ratio CC50/IC50” value in data set [3] came to 24.
Consider `O=C(Nc1ccc(Cl)cc1)C(=O)NC1CCN(C(=O)Nc2ccccc2)CC1`, for which the IC50 in data set [1] came to 11 µM. In data set [2], this molecule registered a CC50 of 6.2 µM. Besides, the “Ratio CC50/IC50” value in data set [3] stood at 0.56.
As to `O=C(Nc1ccc(Cl)cc1)C(=O)NC1CCNCC1`, the IC50 in data set [1] stood at 7 µM. In data set [2], this molecule yielded a CC50 of 51 µM. In addition, in the data set on PM1, the Flu intensity stood at 20.5. The “Ratio CC50/IC50” value in data set [3] came out at 7.3.
Regarding `CC1(C)CC(NC(=O)C(=O)Nc2ccc(Cl)cc2)CC(C)(C)N1`, the IC50 turned out to be 0.61 µM in data set [1] and 0.9 µM in data set [4]. Also, the CC50 in data set [2] was 35 µM. In addition, the Flu intensity in the data set with PM1 is 23.1. The “Ratio CC50/IC50” value in data set [3] worked out at 57.
As to `O=C(Nc1ccc(Cl)cc1)C(=O)NC1CC2(CCCCC2)NC2(CCCCC2)C1` (configuration not stated), the selectivity ratio in data set [5] was 4. In addition, the IC50 in data set [1] amounted to 0.68 µM; in data set [4], 0.56 µM. For the same molecule, the CC50 in data set [2] is 120 µM. Further, in the data set on PM1, the Flu intensity was found to be 22.2. In data set [3], the “Ratio CC50/IC50” value is 176.
As for `O=C(Nc1ccc(Cl)cc1)C(=O)NC1CCN(C(=O)c2ccccc2)CC1`, the IC50 in data set [1] was 5.1 µM. Further, in the data set on PM1, the Flu intensity was found to be 17.8.
For the molecule `NC(=S)N1CCC(NC(=O)C(=O)Nc2ccc(Cl)cc2)CC1`, the IC50 in data set [1] was 5.5 µM. Besides, the CC50 in data set [2] came to 42 µM. Besides, the Flu intensity in the data set with PM1 was 20.2. For the same molecule, the “Ratio CC50/IC50” value in data set [3] amounted to 7.6.
Turning to `NC(=O)N1CCC(NC(=O)C(=O)Nc2ccc(Cl)cc2)CC1`, the IC50 in data set [1] turned out to be 8.3 µM. In data set [2], this molecule showed a CC50 of 310 µM. Moreover, the Flu intensity in the data set on PM1 amounted to 16. Moreover, the “Ratio CC50/IC50” value in data set [3] came out at 37.
The corresponding values for `N=C(N)N1CCC(NC(=O)C(=O)Nc2ccc(Cl)cc2)CC1.O=C(O)C(F)(F)F` are 6.1 µM, 72 µM, 20.9 and 12.
Take `O=C(Nc1ccc(F)cc1)C(=O)Nc1ccc(Cl)cc1`: the IC50 in data set [1] was found to be 3.1 µM. Besides, the CC50 in data set [2] was greater than 500 µM. The Flu intensity in the data set on PM1 was determined as 15.2. The “Ratio CC50/IC50” value in data set [3] was greater than 160.

A word on the IC50: it is the concentration that inhibits the measured activity by half. One may read the CC50 as the concentration at which the toxic effect on the cells reaches its halfway point.
